Only some compounds are listed: those with a hit (about 3.8% of all), similar ones and a draw of the others.
KCNQ1 pot: human KCNQ1 channel potentiation or activation; P51787; CHO-K1 KCNQ1, thallium flux FluxOR fluorescence; hits give high values; 310,000 tested, 0.35% active; B-score at 10 µM;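 active = fluorescence ratio B-score, a plate-corrected score, at least three library SD, with initial intensity B-score within 5 SD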
Target sequence (P51787 whole entry, looked up): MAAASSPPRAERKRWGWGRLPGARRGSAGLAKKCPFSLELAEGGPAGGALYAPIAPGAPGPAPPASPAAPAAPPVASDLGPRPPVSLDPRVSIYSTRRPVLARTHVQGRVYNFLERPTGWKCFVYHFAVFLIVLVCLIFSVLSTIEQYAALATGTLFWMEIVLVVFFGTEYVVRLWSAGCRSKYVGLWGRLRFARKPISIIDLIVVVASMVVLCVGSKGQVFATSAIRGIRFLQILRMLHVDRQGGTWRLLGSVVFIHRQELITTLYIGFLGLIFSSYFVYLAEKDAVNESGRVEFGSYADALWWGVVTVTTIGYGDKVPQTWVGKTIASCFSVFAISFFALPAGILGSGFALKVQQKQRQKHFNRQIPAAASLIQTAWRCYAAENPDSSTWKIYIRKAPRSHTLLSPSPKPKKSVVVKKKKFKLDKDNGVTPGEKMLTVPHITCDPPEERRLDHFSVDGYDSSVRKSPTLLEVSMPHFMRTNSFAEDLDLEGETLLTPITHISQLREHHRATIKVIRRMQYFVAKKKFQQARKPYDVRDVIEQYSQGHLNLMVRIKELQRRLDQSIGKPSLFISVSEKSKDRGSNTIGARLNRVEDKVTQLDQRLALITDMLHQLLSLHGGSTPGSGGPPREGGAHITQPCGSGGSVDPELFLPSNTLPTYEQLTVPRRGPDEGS
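Doses: Single concentration per compound, DMSO matched to controls | Test system: KCNQ1-transfected CHO-K1 cells | Timing: 90 min dye loading and 20 min compound exposure, both at room temperature | Measured by: Kinetic FluxOR thallium fluorescence, 10-s 1-Hz baseline, 110-s post-stimulus read | Medium: Assay buffer with matched DMSO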
KCNQ1 inh: inhibitors of human KCNQ1 potassium channel; AID 2642; CHO-K1 KCNQ1, FluxOR thallium flux fluorescence; hits give high values; 310,000 tested, 1.3% active; B-score at 10 µM;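 active = compounds whose thallium flux B-score, printed positive for inhibition, exceeds three library SD while starting fluorescence stays within three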;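 note: channel opened by potassium depolarization with thallium stimulus after 20 min compound exposure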
KCNK3 block: human KCNK3 channel inhibition, primary screen; 340,000 tested, 0.84% active; CHO-KCNK3 thallium flux, FluxOR fluorescence; hits give low values; O14649; B-score at 10 µM; AID 602410;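 active = B-score under library mean minus 4 SD, starting fluorescence ratio at most library mean plus 5 SD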;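 note: more negative B-score means stronger inhibition of thallium flux through KCNK3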
KCNK9 block: human KCNK9 channel inhibition. HEK293 KCNK9, FluxOR thallium flux fluorescence; hits give low values. Q9NPC2. 310,000 tested, 1.2% active. B-score at 10 µM. AID 488922;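 active = ratio B-score over 3 SD below the library mean, with starting fluorescence within 5 SD of its mean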;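 note: negative B-score means less thallium flux so channel inhibition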
Kir21 block: blocks the mouse Kir2.1 inward-rectifier potassium channel; HEK293-Kir2.1, FluxOR thallium flux fluorescence; hits give low values; B-score at 10 µM; 310,000 tested, 0.85% active;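 active = fluorescence ratio B-score at or below minus 3 SD of library scores, with starting-brightness B-score within 2 SD, cut at about -4.2 in these data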;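 note: channel flux triggered by added potassium and thallium sulfate stimulus; B-score of peak minus minimum fluorescence over baseline after thallium stimulus; more negative B-score means stronger Kir2.1 block with less thallium influx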
hERG protect: hERG (human) protection from proarrhythmic block | CHO-hERG, FluxOR thallium flux, dofetilide IC70 present | 310,000 tested, 0.51% active | Q12809 | AID 1511 | activation (rescue from dofetilide block), less the hit threshold, % at 10 µM;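 active = activation above the mean of controls blocked by dofetilide plus 5 SD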;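 note: thallium influx through hERG after potassium depolarization seen as dye fluorescence rise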
KCNK9 block conf: human KCNK9 inhibitor confirmation; 4,900 tested, 43% active; inhibition, % at 10 µM; HEK293 KCNK9 cells, FluxOR thallium flux fluorescence; shares compounds with KCNK9 block;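 active = thallium signal inhibited by more than 5 SD of the compound-free buffer control wells, on both duplicate plates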;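 note: 0% = assay buffer control wells without compound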
Kir2-1 spec: tests whether KCNK9 modulators also affect mouse Kir2.1 | shares compounds with KCNK9 block | 4,900 tested, 4% active | inhibition, % at 10 µM | Kir2.1 cells, FluxOR thallium flux fluorescence;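 active = thallium signal drop more than 5 SD beyond the mean of the no-compound control wells, seen in both duplicate plates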;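 note: signal is fluorescence rise after thallium addition divided by baseline fluorescence; plate controls were assay buffer only for no effect and full block by chlorpromazine control for full effect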
HEK293 Tl ctr: non-induced cell nonspecific activity of KCNK9 modulators; shares compounds with KCNK9 block; non-induced KCNK9-HEK293, FluxOR thallium flux; inhibition, % at 10 µM; 4,900 tested, 40% active;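 active = thallium signal drop beyond 5 SD of the untreated control mean, on both duplicate plates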;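 note: plate controls were buffer only IC0 wells for no effect and SID17386958 at its maximal inhibitory level for full effect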
Starred values were filed as active, the others as inactive; i = inactive; . = no result shown.

SMILES	KCNQ1 pot	KCNQ1 inh	KCNK3 block	KCNK9 block	Kir21 block	hERG protect	KCNK9 block conf	Kir2-1 spec	HEK293 Tl ctr
CC1CCN(CC(=O)n2c3c(c4ccccc42)CCCC3)CC1	i	i	i	i	0.23	-9.4	i	i	i
COc1ccc2c(c1)-c1c(ssc1=S)C(C)(C)N2C(=O)CSC1=NCCS1	i	i	i	-11.7*	-0.03	-10.7	46.5%*	i	38.0%*
COc1ccc(-c2nc3ccccc3c(=O)n2CCCN2CCOCC2)cc1	i	i	i	i	0.91	-7.6	.	.	.
Cc1ccc(-c2nn(C(C)(C)C)c3ncnc(NS(=O)(=O)c4ccc([N+](=O)[O-])cc4)c23)cc1	i	i	i	i	0.85	-10.6	i	i	i
OCC1(Cc2cccc(C(F)(F)F)c2)CCN(Cc2cc(F)cc(F)c2)CC1	i	i	i	i	1.31	-22.9	i	i	i
CCCCCCCCCC[N+](C)(C)CC/C=C1/c2ccccc2Sc2ccc(Cl)cc21	i	i	i	-12.5*	-0.81	-14.3	58.5%*	50.0%*	i
CC(=O)Nc1ccc(NC(=S)Nc2ccccc2)cc1	i	i	i	i	0.42	-8.7	.	.	.
COC(=O)c1ccccc1NC(=O)c1ccc(F)cc1	i	i	i	i	-0.13	-5.2	.	.	.
Cc1ccc(CSCCNC(=O)c2ccc(Cl)c(S(=O)(=O)N3CCOCC3)c2)cc1	i	i	i	i	-1.7	-14.8	i	i	i
CC(=O)OCC(=O)C1CCC2C3CC=C4CC(O)CCC4(C)C3CCC12C (stereo not drawn)	.	.	i	.	.	.	.	.	.
Clc1ccc(Cn2nc(-c3ccccc3)nc2-c2ccccc2)cc1	i	i	i	-11.7*	-0.51	-5.9	57.5%*	i	54.0%*
O=C(CN1CCN(c2ccccn2)CC1)N1c2ccccc2CCc2ccccc21	i	i	i	i	-0.55	-15.0	.	.	.
CCOc1ccccc1C(=O)N1CCN(C(c2ccccc2)c2ccccc2)CC1	i	i	i	-8.41*	-0.02	-12.1	i	i	25.5%*
CC(=O)NC(CC(=O)N1CCCC1)c1ccccc1 (stereo not drawn)	i	i	i	i	0.82	-7.0	.	.	.
Cc1csc2c(N3CCC(C(=O)O)CC3)ncnc12	i	i	i	i	1.5	-4.0	.	.	.
Cc1ccc(C)c(C(=O)COC(=O)C2CCN(c3ccc(C(F)(F)F)cn3)CC2)c1	i	i	i	i	1.5	-10.9	i	i	i
O=C1C(Nc2ccccc2)=C(N2CCCCC2)C(=O)c2ccccc21	i	i	i	i	0.28	-6.6	.	.	.
COc1ccc(C(=O)N2c3cc4c(cc3C(C)=CC2(C)C)OCO4)cc1	i	i	i	-11.1*	2.18	-8.9	26.5%*	i	42.5%*
O=C(NCc1ccccc1)C1(c2ccccc2)CCN(S(=O)(=O)c2ccccc2)CC1	i	i	i	i	0.59	-2.9	i	i	i
CN(c1ccccc1)S(=O)(=O)c1cccc(NC(=O)CSc2n[nH]c(N)n2)c1	i	i	i	i	-0.79	-21.7	i	i	i
CC(C)OC(=O)CSc1nc(C(C)C)nc2ccccc12	i	i	i	i	-1.38	-13.2	.	.	.
O=C(COC(=O)CCNS(=O)(=O)c1ccccc1)NNC(=O)c1ccccc1	i	i	i	i	0.42	-12.8	.	.	.

Compound activity from PubChem BioAssay.
